ChEMBL document CHEMBL4308835, “Fluorine-Substituted Pyrrolo[2,3- d]Pyrimidine Analogues with Tumor Targeting via Cellular Uptake by Folate Receptor α and the Proton-Coupled Folate Transporter and Inhibition of de Novo Purine Nucleotide Biosynthesis” (J Med Chem, 2018)
Calls of active or inactive are those of the source. The rule behind the calls is not given here.

Key:
[1] = target: T1, Reduced folate transporter (Homo sapiens) (UniProt P41440); test: Inhibition of human RFC2 expressed in human HeLa R1-11 cells assessed as reduction in [3H]MTX uptake at pH 7.2 at 10 uM measured over 2 mins relative to control; type: cell-based
T1 sequence (whole entry): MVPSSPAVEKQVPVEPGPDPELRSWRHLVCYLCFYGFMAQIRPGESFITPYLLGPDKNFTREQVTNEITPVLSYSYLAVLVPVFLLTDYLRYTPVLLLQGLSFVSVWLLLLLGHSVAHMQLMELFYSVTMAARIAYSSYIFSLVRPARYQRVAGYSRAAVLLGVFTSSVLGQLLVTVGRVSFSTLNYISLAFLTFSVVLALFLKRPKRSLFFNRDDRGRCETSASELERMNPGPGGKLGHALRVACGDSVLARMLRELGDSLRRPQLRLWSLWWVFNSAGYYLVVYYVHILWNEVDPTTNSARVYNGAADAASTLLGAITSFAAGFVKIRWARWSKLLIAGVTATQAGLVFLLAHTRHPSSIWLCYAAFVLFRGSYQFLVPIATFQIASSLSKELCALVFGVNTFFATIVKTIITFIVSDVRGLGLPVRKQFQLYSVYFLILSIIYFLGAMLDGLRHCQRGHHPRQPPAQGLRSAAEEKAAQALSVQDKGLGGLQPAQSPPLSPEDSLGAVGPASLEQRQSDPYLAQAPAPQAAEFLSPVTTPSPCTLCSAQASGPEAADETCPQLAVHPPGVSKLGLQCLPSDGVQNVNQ

[2] = target: T2, Proton-coupled folate transporter (Homo sapiens) (UniProt Q96NT5); test: Inhibition of human PCFT expressed in Chinese hamster R2/PCFT4 cells assessed as reduction in [3H]MTX uptake at pH 5.5 at 1 uM measured over 2 mins relative to control; type: cell-based
T2 sequence (whole entry): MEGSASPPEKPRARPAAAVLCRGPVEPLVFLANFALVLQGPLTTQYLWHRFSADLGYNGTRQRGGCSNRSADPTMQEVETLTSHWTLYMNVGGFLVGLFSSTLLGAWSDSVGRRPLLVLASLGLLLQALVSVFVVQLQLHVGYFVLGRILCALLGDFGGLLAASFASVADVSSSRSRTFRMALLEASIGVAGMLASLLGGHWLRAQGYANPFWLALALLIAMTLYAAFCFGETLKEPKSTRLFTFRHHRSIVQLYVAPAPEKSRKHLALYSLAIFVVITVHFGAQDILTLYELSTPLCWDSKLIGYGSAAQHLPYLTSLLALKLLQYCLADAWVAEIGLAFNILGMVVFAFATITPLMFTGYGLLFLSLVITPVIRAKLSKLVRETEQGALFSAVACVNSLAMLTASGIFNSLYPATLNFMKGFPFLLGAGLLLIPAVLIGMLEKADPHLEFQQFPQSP

[3] = target: T2, Proton-coupled folate transporter (Homo sapiens); test: Inhibition of human PCFT expressed in Chinese hamster R2/PCFT4 cells assessed as reduction in [3H]MTX uptake at pH 5.5 at 10 uM measured over 2 mins relative to control; type: cell-based
[4] = target: Folate receptor alpha (Homo sapiens) (UniProt P15328); test: Displacement of [3H]folic acid from human FRalpha expressed in Chinese hamster RT16 cells at 10 to 1000 nM after 15 mins; type: cell-based
Chain of Folate receptor alpha (Homo sapiens) (P15328 25-234 limits assumed): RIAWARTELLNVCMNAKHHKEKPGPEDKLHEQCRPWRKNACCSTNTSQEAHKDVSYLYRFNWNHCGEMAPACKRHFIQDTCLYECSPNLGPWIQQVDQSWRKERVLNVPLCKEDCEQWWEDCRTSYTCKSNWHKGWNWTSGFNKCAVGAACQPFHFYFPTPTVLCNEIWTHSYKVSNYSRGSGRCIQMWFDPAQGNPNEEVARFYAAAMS
In short: (§1)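 RT16 (FRα) or D4 (FRβ) CHO cells at ~80% confluence were washed with PBS at 4 °C, then with pH 3.5 acetate buffer to strip bound folate, then HEPES-buffered saline pH 7.4. Cells were incubated with 50 nM [³H]folic acid plus competitor (10–1000 nM) for 15 min at 4 °C, washed, and solubilized in NaOH. Bound radioactivity was normalized to protein.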

IGROV-1 [5] = test: Antiproliferative activity against human IGROV1 cells at 1 to 1000 nM in presence of 320 uM AICA after 96 hrs by Cell-Titer Blue assay; type: functional, cell-based
In short: (§2)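 IGROV1 cells, 2000/well, in folate-free RPMI 1640 with 10% dialyzed FBS, L-glutamine, 25 nM LCV. A range of drug concentrations was given with thymidine (10 μM), adenosine (60 μM) or AICA (320 μM) added. After 96 h, proliferation was measured by Cell-Titer Blue fluorescence. At least triplicate experiments.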

IGROV-1 [6] = test: Antiproliferative activity against human IGROV1 cells at 1 to 1000 nM in presence of 10 uM thymidine after 96 hrs by Cell-Titer Blue assay; type: functional, cell-based; in short: as §2
IGROV-1 [7] = test: Antiproliferative activity against human IGROV1 cells at 1 to 1000 nM in presence of 60 uM adenosine after 96 hrs by Cell-Titer Blue assay; type: functional, cell-based; in short: as §2
[8] = target: T1, Reduced folate transporter (Homo sapiens); test: Inhibition of human RFC2 expressed in human HeLa R1-11 cells assessed as reduction in [3H]MTX uptake at pH 7.2 at 1 uM measured over 2 mins relative to control; type: cell-based
[9] = target: T3, Proton-coupled folate transporter (Homo sapiens, UniProt Q96NT5); test: Inhibition of human PCFT expressed in Chinese hamster R2/PCFT4 cells assessed as reduction in [3H]MTX uptake at pH 5.5 measured over 2 mins by Dixon plot analysis; type: cell-based
T3 sequence (Q96NT5 whole entry): T2 sequence (whole entry)
In short: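 Competitor concentrations ranged from 0.05 to 0.5 μM. Ki was obtained by Dixon plot. Mean ± SE of four independent experiments.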

[10] = target: T2, Proton-coupled folate transporter (Homo sapiens); test: Inhibition of human PCFT expressed in Chinese hamster R2/PCFT4 cells assessed as reduction in [3H]MTX uptake at pH 5.5 at 1 to 10 uM measured over 2 mins; type: cell-based
IGROV-1 [11] = test: Antiproliferative activity against FRalpha […] human IGROV1 KD10 cells after 96 hrs by Cell-Titer Blue assay; type: functional, cell-based; settings: IGROV-1, 96 h
IGROV-1 [12] = test: Antiproliferative activity against FRalpha […] human IGROV1 KD4 cells after 96 hrs by Cell-Titer Blue assay; type: functional, cell-based; settings: IGROV-1, 96 h
IGROV-1 [13] = test: Antiproliferative activity against human IGROV1 cells harboring non targeted control shRNA sequence after 96 hrs by Cell-Titer Blue assay; type: functional, cell-based; settings: IGROV-1, 96 h
A2780 = test: Antiproliferative activity against human A2780 cells after 96 hrs by Cell-Titer Blue assay; type: functional, cell-based; settings: A2780, 96 h
IGROV-1 [14] = test: Antiproliferative activity against wild type human IGROV1 cells after 96 hrs by Cell-Titer Blue assay; type: functional, cell-based; settings: IGROV-1, 96 h
[15] = Antiproliferative activity in Chinese hamster R2 cells deficient in RFC, PCFT, and FRalpha assessed as reduction in cell growth after 96 hrs by Cell-Titer Blue assay; type: cell-based; settings: Cricetulus griseus, R2, 96 h
[16] = target: T4, Trifunctional purine biosynthetic protein adenosine-3 (Homo sapiens, UniProt P22102); test: Inhibition of GARFTase in human IGROV1 cells assessed as decrease in incorporation of [14C(U)glycine into [14C]formyl GAR formation after 24 hrs; type: cell-based
T4 sequence (P22102 whole entry): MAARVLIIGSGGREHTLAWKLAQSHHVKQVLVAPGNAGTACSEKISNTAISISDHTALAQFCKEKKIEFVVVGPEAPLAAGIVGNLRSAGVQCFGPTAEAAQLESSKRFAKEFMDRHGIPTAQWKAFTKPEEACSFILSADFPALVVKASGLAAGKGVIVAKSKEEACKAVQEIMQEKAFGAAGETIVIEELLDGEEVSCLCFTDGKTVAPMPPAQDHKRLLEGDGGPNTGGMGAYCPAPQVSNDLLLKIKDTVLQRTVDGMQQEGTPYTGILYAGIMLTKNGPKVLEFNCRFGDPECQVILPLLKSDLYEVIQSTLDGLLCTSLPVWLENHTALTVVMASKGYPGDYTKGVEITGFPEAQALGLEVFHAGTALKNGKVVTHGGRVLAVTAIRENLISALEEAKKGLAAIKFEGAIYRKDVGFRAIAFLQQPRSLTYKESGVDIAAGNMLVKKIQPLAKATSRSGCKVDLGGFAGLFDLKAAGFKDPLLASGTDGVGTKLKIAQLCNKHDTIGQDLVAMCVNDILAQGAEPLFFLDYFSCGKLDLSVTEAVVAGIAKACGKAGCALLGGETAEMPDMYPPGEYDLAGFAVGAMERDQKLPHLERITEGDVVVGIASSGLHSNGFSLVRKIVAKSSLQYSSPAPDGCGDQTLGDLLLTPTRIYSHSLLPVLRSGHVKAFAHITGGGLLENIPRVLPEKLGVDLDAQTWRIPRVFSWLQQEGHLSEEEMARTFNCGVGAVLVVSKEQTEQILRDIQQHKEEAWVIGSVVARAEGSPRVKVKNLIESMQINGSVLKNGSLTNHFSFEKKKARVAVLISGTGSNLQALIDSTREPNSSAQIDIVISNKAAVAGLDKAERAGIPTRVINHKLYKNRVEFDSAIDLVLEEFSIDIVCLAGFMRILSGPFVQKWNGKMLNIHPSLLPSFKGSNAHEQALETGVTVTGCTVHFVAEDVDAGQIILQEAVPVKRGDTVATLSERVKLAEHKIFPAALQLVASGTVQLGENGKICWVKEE

IGROV-1 [17] = test: Anticlonogenic activity against human IGROV1 cells incubated for 24 hrs followed by compound wash out and measured after 10 days by methylene blue staining-based assay; type: functional, cell-based
In short: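 IGROV1 cells plated in folate-free RPMI 1640 (pH 7.2), 10% dialyzed FBS, 25 nM LCV. After 24 h adherence, exposed to drug (0–20 μM) for 24 h at pH 6.8 (25 mM PIPES/25 mM HEPES). Washed, then grown drug-free at pH 7.2 (100 mM HEPES) with 25 nM LCV for up to 10 days at 37 °C. Colonies stained with methylene blue and counted electronically. Values normalized to vehicle controls. Triplicate experiments.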

[18] = target: Folate receptor beta (Homo sapiens) (UniProt P14207); test: Displacement of [3H]folic acid from human FRbeta expressed in Chinese hamster D4 cells at 10 to 1000 nM after 15 mins; type: cell-based; in short: as §1
Chain of Folate receptor beta (Homo sapiens) (P14207 17-230 limits assumed): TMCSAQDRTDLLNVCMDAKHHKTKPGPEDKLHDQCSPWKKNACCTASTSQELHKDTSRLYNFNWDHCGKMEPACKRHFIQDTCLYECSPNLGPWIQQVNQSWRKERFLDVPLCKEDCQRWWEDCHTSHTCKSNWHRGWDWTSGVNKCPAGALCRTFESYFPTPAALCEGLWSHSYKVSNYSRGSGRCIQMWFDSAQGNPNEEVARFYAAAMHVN

[19] = target: T1, Reduced folate transporter (Homo sapiens); test: Inhibition of human RFC2 expressed in human HeLa R1-11 cells assessed as reduction in [3H]MTX uptake at pH 7.2 at 10 uM measured over 2 mins relative to control

inhibition [1]	inhibition [2]	inhibition [3]	inhibition [4]	inhibition [8]	Ki [9]	inhibition [10]	IC50 (A2780)	IC50 [16]	IC50 (IGROV-1 [17])	inhibition [19]	Compound	Activity (IGROV-1 [5])	Activity (IGROV-1 [6])	Activity (IGROV-1 [7])	IC50 (IGROV-1 [11])	IC50 (IGROV-1 [12])	IC50 (IGROV-1 [13])	IC50 (IGROV-1 [14])	IC50 [15]	inhibition [18]
inactive	60 to 85%	90 to 95%	Active	inactive							Nc1nc2[nH]c(CCCCc3ccc(C(=O)N[C@@H](CCC(=O)O)C(=O)O)c(F)c3)cc2c(=O)[nH]1	inactive	Active	inactive						
inactive	Active	Active	Active	inactive	240 nM	Active	5.42 nM				Nc1nc2[nH]c(CCCCc3ccc(C(=O)N[C@@H](CCC(=O)O)C(=O)O)nc3)cc2c(=O)[nH]1				30.5 nM	64.1 nM	1.55 nM	1.87 nM		
inactive	60 to 85%	90 to 95%	Active	inactive				2 nM			Nc1nc2[nH]c(CCCCc3cnc(C(=O)N[C@@H](CCC(=O)O)C(=O)O)c(F)c3)cc2c(=O)[nH]1	inactive	Active	inactive	> 1000 nM	> 1000 nM			> 1000 nM	
inactive	Active	Active		inactive		Active					Nc1nc(N)c2nc(CNc3ccc(C(=O)N[C@@H](CCCNC(=O)c4ccccc4C(=O)O)C(=O)O)cc3)cnc2n1									
inactive				inactive			39.4 nM		> 20 µM		Nc1nc2[nH]cc(CCc3ccc(C(=O)N[C@@H](CCC(=O)O)C(=O)O)cc3)c2c(=O)[nH]1 [PEMETREXED]				22.2 nM	46.6 nM	71 nM	104 nM		
inactive	Active	Active		inactive	630 nM	Active	2.72 nM				Nc1nc2[nH]c(CCCc3ccc(C(=O)N[C@@H](CCC(=O)O)C(=O)O)cc3)cc2c(=O)[nH]1	inactive	Active	inactive					> 1000 nM	
< 30%	60 to 85%	90 to 95%	Active		70 nM	Active	7.6 nM	1.2 nM		< 30%	Nc1nc2[nH]c(CCCc3csc(C(=O)N[C@@H](CCC(=O)O)C(=O)O)c3F)cc2c(=O)[nH]1				42.2 nM	85.6 nM	5.61 nM	6.92 nM	20.5 nM	Active

Compound	inhibition [1]	inhibition [2]	inhibition [3]	inhibition [4]	inhibition [8]	Ki [9]	inhibition [10]	IC50 (A2780)	IC50 [16]	IC50 (IGROV-1 [17])	inhibition [19]	Activity (IGROV-1 [5])	Activity (IGROV-1 [6])	Activity (IGROV-1 [7])	IC50 (IGROV-1 [11])	IC50 (IGROV-1 [12])	IC50 (IGROV-1 [13])	IC50 (IGROV-1 [14])	IC50 [15]	inhibition [18]
Nc1nc2[nH]c(CCCCc3csc(C(=O)N[C@@H](CCC(=O)O)C(=O)O)c3)cc2c(=O)[nH]1	inactive	Active	Active	Active	inactive	360 nM	Active	28.8 nM							> 1000 nM	> 1000 nM	40.7 nM	54.3 nM	> 1000 nM	Active
Nc1nc2[nH]c(CCCCc3ccc(C(=O)N[C@@H](CCC(=O)O)C(=O)O)cc3)cc2c(=O)[nH]1	inactive				inactive			14.2 nM							> 1000 nM					
